Measurements gathered from unrelated publications.
Cell line: MDA-MB-231
Read-out: cell growth or viability

For `COc1cc2c(cc1O)CCN(Cc1cc(Br)c(OC)c(OC)c1)C2`, the GI50 was 200 nM (WST-1; 96 h).
`COc1cc2c(cc1O)CC[C@@H]1[C@@H]2CC[C@]2(C)[C@@H](O)CC[C@@H]12` gave a GI50 of 1700 nM (48 h).
`COc1cc2c(cc1OS(N)(=O)=O)CCN(Cc1cc(Cl)c(OC)c(OC)c1)C2` gave a GI50 of 40 nM (WST-1; 96 h).
With `COc1cc2c(cc1OS(N)(=O)=O)CCN(Cc1ccc(OC)c(OC)c1OC)C2` the GI50 was 11900 nM (WST-1; 96 h).
With `COc1cccc2c1C(=O)c1c(O)c3c(c(O)c1C2=O)C[C@@](O)(C(=O)CO)C[C@@H]3O[C@H]1C[C@H](N)[C@H](O)[C@H](C)O1` the GI50 was 53.3 nM (MTT; 72 h).
`COc1ccc(OC)c(CN2CCc3cc(O)c(OC)cc3C2)c1` has a GI50 of 37000 nM (WST-1; 96 h).
For `Cc1cc2c(cc1N1C(=O)c3cccc4c(CCCO)ccc(c34)C1=O)n(C)c(=O)n2C` (racemic), the GI50 was over 10000 nM (resazurin).
The GI50 of `COc1ccc(OC)c(CN2CCc3cc(OS(N)(=O)=O)c(OC)cc3C2)c1` is reported as 1850 nM (WST-1; 96 h).
`CCOc1c(OC)cc(CN2CCc3cc(OS(N)(=O)=O)c(OC)cc3C2)cc1OC` has a GI50 of 70 nM (WST-1; 96 h).
The GI50 of `CC(=O)c1c(C)c2cnc(Nc3ccc(N4CCNCC4)cn3)nc2n(C2CCCC2)c1=O` is reported as 250 nM (resazurin).
